The text below walks through data of PMC7050655 (ChemistryOpen, 2020).

For data set [1], the target named is human membrane bound IRAP overexpressed in HEK293 cells (Homo sapiens, UniProt Q9UIQ6). It counts as biochemical. In short, it runs like this:
(§1)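 HEK293T suspension cells were grown in Freestyle medium (37 °C, 8 % CO2, shaken) and transfected with PEI (2 μg/10^6 cells). Plasmid per 10^6 cells was 1.1 μg for human IRAP and 0.7 μg for human APN. Cells were harvested at 48 h. Membranes were prepared as for CHO cells, stored at −80 °C, Dounce-homogenised and diluted in assay buffer. The set-up matched the CHO assay: 1 mM L-Leu-pNA, pH 7.4 Tris/NaCl/PMSF buffer, 405 nm absorbance.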

The target in data set [2] is human aminopeptidase N overexpressed in HEK293 cells (Homo sapiens, UniProt P15144). It counts as biochemical. To be noted: for specificity for IRAP over human APN: IRAP versus human APN; for pIC50: human aminopeptidase N overexpressed in HEK293 cells. The essentials: as §1
For the next data set, the target named is T1, IRAP (Cricetulus griseus, UniProt A0A8C2M8D5).
T1 sequence (A0A8C2M8D5 1-1025): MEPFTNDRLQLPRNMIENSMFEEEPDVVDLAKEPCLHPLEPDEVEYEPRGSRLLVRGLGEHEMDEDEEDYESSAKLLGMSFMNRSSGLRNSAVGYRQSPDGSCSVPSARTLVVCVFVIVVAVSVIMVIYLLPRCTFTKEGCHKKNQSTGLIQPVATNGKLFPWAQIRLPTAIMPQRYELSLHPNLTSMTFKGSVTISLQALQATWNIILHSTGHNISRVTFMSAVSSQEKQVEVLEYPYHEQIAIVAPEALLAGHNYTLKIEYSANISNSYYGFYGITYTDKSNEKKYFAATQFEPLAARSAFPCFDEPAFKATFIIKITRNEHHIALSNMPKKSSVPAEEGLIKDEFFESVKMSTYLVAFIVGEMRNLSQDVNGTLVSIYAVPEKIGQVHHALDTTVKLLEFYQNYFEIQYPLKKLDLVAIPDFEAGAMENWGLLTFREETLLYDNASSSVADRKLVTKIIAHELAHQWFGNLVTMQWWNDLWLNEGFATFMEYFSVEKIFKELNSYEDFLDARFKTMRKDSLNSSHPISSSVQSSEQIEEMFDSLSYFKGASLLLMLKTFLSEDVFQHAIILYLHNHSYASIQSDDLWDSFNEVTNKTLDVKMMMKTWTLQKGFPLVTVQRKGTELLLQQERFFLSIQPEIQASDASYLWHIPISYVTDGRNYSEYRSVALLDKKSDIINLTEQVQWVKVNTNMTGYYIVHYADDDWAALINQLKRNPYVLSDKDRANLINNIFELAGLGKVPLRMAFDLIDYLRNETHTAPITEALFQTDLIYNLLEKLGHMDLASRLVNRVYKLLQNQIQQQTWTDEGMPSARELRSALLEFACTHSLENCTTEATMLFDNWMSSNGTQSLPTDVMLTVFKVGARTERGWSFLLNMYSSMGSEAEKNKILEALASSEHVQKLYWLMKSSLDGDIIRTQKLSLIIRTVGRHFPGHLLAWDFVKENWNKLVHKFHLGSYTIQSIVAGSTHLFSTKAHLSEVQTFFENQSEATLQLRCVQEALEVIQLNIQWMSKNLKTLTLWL
The data set is described as follows: Enzyme kinetics / competition studies with varied L-Leu-pNA substrate. It is filed as biochemical. The note with it: enzyme kinetics experiments. In short, it runs like this: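 Inhibitor was serially diluted (39 nM–150 μM), with four technical replicates per substrate level. Absorbance at 405 nm was read every ten minutes. The 150 μM slope defined maximal inhibition and was subtracted. Rates were fitted to uncompetitive, competitive and non-competitive models and compared; per-concentration Michaelis-Menten fits were also made.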

A short description of data set [3]: Metabolic stability in human liver microsomes. It is filed as in vitro ADME. In short, it runs like this: (§2)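 Part of an automated 96-well preclinical profiling panel with UPLC-MS/MS read-out. Values are mean and SD from three independent test occasions.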
(In general: Liver microsomes are a subcellular fraction often used to study metabolism.)

The nature of data set [4]: Metabolic stability in rat hepatocytes. The note with it: for hepatocyte CLint: Rat hep. Clint (rat hepatocytes intrinsic clearance), rat hepatocytes; for half-life: Rat hep. t 1/2, rat hepatocytes. It counts as in vitro ADME. The essentials:
as §2

Data set [5] can be described thus: Human plasma protein binding. It is filed as in vitro ADME. To be noted: PPB (human protein plasma binding). In short, it runs like this: (§3)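 Part of an automated 96-well profiling panel run in […], reporting fraction unbound and compound stability (% remaining after 18 h). Read-out by UPLC-MS/MS. Values are mean and SD from three independent test occasions.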

Another data set in a line: Human plasma stability. To be noted: after 18 h incubation. It is filed as in vitro ADME. The essentials:
as §3

In a further data set the target is T2, IRAP from CHO cells (Cricetulus griseus, UniProt A0A8C2M8D5).
T2 sequence (A0A8C2M8D5 1-1025): T1 sequence (A0A8C2M8D5 1-1025)
Kind of data set: IRAP inhibition, membrane preparations from CHO cells, L-Leu-pNA cleavage. It is filed as biochemical, Chinese hamster.

Molecules are shown by their SMILES. Bounds are passed on as bounds.

human aminopeptidase N overexpressed in HEK293 cells, sequence (P15144 whole entry): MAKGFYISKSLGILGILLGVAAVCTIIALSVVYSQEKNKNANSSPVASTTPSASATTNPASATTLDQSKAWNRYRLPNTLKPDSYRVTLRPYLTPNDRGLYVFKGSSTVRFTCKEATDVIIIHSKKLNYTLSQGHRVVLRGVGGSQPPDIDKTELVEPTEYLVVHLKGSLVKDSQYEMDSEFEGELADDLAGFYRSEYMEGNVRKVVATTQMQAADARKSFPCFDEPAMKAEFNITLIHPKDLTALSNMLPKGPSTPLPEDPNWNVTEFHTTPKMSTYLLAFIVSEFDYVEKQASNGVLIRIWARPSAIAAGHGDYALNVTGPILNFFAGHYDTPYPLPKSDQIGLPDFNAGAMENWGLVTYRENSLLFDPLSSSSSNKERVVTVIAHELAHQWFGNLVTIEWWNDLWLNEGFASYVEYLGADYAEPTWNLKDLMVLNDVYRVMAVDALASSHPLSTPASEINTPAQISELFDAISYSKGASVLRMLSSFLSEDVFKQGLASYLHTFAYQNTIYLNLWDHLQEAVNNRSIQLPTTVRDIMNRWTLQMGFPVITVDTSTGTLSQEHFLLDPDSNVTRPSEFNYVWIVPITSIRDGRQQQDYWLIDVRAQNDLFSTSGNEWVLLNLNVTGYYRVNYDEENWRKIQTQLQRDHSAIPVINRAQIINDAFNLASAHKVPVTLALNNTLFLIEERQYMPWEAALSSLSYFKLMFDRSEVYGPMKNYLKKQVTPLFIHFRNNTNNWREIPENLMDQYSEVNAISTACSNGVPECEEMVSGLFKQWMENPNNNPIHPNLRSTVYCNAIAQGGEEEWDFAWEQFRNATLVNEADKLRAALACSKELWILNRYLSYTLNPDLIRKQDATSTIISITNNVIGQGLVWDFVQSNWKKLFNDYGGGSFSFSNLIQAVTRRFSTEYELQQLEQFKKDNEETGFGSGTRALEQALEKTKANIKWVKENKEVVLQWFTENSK
human membrane bound IRAP overexpressed in HEK293 cells, sequence (Q9UIQ6 whole entry): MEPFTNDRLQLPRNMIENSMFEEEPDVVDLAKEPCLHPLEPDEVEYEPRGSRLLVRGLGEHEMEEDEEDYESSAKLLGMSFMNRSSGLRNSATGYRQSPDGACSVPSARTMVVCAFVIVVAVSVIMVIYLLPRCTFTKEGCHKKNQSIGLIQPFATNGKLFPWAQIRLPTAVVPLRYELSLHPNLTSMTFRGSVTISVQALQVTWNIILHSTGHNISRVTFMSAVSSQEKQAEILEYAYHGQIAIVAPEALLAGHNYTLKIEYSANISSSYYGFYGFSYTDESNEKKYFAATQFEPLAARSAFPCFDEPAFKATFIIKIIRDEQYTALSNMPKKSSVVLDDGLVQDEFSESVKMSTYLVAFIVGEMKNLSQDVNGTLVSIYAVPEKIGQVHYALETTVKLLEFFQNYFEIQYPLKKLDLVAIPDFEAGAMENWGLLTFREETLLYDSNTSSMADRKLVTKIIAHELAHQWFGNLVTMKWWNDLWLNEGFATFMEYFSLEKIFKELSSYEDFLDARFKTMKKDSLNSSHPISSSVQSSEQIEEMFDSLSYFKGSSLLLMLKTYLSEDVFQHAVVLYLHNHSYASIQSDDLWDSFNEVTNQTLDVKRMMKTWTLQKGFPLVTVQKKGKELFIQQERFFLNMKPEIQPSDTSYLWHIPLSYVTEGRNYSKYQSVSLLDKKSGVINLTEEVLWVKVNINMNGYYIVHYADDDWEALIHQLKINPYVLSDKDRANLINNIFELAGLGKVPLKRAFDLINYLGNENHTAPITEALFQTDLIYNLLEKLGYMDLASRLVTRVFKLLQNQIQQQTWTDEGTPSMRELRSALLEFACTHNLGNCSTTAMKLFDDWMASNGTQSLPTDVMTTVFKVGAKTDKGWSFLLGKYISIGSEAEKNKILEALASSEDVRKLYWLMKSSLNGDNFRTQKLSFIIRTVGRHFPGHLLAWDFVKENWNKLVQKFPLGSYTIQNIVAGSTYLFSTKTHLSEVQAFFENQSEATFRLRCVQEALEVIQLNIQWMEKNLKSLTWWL

One may read the IC50 as the concentration at which inhibition is half-maximal. For `CN1C(=O)C2(Nc3ccccc3C(=O)N2Cc2ccccc2)c2cc(Br)ccc21` (racemic) [Compound 32, 3′‐Benzyl‐5‐bromo‐1‐methyl‐1′H‐spiro[indoline‐3,2′‐quinazoline]‐2,4′(3′H)‐dione], in data set [1], it took 5.01 µM to reach half-maximal inhibition (IC50). Further, in data set [2], the “specificity for IRAP over human APN” value was “specificity for IRAP over human APN” and the pIC50 entry was “Inactive”. The “mode of inhibition versus L-Leu-pNA” value on IRAP is listed as “uncompetitive inhibitor”.

As a reminder, the half-life is how long it takes for the measured level to halve. A higher half-life goes with slow loss. By microsomal CLint is commonly meant the rate of metabolic loss divided by the concentration. In general, hepatocyte CLint refers to the capacity of the preparation to metabolise the compound, expressed as a volume cleared per time. A word on the fraction unbound: it is the share of the substance not bound to proteins or other matrix. Higher therefore signals weak binding. Turning to `Cc1ccc(N2C(=O)c3ccccc3NC23C(=O)N(C)c2ccc([N+](=O)[O-])cc23)cc1` (stereo not shown) [Compound 7, 1‐Methyl‐5‐nitro‐3′‐(p‐tolyl)‐1′H‐spiro[indoline‐3,2′‐quinazoline]‐2,4′(3′H)‐dione], the IC50 in data set [1] is 31.6 µM. The “loss of activity on hIRAP compared to IRAP from CHO-cells” value in data set [1] (hIRAP versus CHO IRAP) lay within 10 to 15 fold. Further, in data set [2], the “specificity for IRAP over human APN” value is given as “specificity for IRAP over human APN” and the pIC50 result is “completely inactive”. Besides, in data set [3], the half-life is less than 2.3 min and the microsomal CLint was more than 300 µL/min/mg. Besides, in data set [4], the hepatocyte CLint worked out at 114 ± 4 µL/min/1e6 cells and the half-life was found to be 6.1 ± 0.2 min. This compound also registered a fraction unbound in data set [5] of 0.098 ± 0.02. Moreover, the “Plasma stab (human plasma stability)” value in the data set “Human plasma stability” worked out at 100±5 % compound remaining.

`COc1ccc2c(c1)C1(Nc3ccccc3C(=O)N1c1ccc(C)cc1)C(=O)N2C` (stereo not shown) [Compound 9, 5‐Methoxy‐1‐methyl‐3′‐(p‐tolyl)‐1′H‐spiro[indoline‐3,2′‐quinazoline]‐2,4′(3′H)‐dione]: the “decrease of activity compared to compound 1” value on IRAP from CHO cells was “tenfold”.

On to `Cc1ccc(N2C(=O)c3ccccc3NC23C(=O)N(C)c2ccc(C)cc23)cc1` (stereo not shown) [Compound 10, 1,5‐Dimethyl‐3′‐(p‐tolyl)‐1′H‐spiro[indoline‐3,2′‐quinazoline]‐2,4′(3′H)‐dione], for which the “decrease of activity compared to compound 1” value at IRAP from CHO cells is listed as “tenfold”.

For `CCc1ccccc1-c1ccc2c(c1)C1(Nc3ccccc3C(=O)N1c1ccc(C)cc1)C(=O)N2C` (stereo not shown) [Compound 15, 5‐(2‐Ethylphenyl)‐1‐methyl‐3′‐(p‐tolyl)‐1′H‐spiro[indoline‐3,2′‐quinazoline]‐2,4′(3′H)‐dione], in data set [3], the half-life was less than 2.3 min and the microsomal CLint was more than 300 µL/min/mg. In data set [4], this compound gave an intrinsic metabolic clearance (hepatocyte CLint) of more than 300 µL/min/1e6 cells and a half-life of less than 2.3 min. In data set [5], the fraction unbound fell in the range of 0.0025 to 0.032. Also, the “Plasma stab (human plasma stability)” value in the data set “Human plasma stability” was 102±25 % compound remaining.

As for `CN1C(=O)C2(Nc3ccccc3C(=O)N2Cc2cccnc2)c2cc(Br)ccc21` (stereo not shown) [Compound 36, 5‐Bromo‐1‐methyl‐3′‐(pyridin‐3‐ylmethyl)‐1′H‐spiro[indoline‐3,2′‐quinazoline]‐2,4′(3′H)‐dione], the IC50 in data set [1] is 31.6 µM. In data set [2], the “specificity for IRAP over human APN” value is listed as “specificity for IRAP over human APN” and the pIC50 entry is on record as “Inactive”. Further, in data set [3], the half-life was less than 2.3 min and the microsomal CLint was more than 300 µL/min/mg. In data set [4], this compound displayed a hepatocyte CLint of 84 ± 14 µL/min/1e6 cells and a half-life of 8.5 ± 1.6 min. Besides, in data set [5], the fraction unbound is 0.055 ± 0.004. Further, the “Plasma stab (human plasma stability)” value in the data set “Human plasma stability” was 97±15 % compound remaining.

`CN1C(=O)C2(Nc3ccccc3C(=O)N2Cc2ccco2)c2cc(Br)ccc21` (stereo not shown) [Compound 37, 5‐Bromo‐3′‐(furan‐2‐ylmethyl)‐1‐methyl‐1′H‐spiro[indoline‐3,2′‐quinazoline]‐2,4′(3′H)‐dione] showed an IC50 in data set [1] of 12.6 µM. Further, in data set [2], the “specificity for IRAP over human APN” value is recorded as “specificity for IRAP over human APN” and the pIC50 result is “Inactive”. For the same compound, in data set [3], the half-life is less than 2.3 min and the microsomal CLint was more than 300 µL/min/mg. Further, in data set [4], the hepatocyte CLint amounted to 132 ± 39 µL/min/1e6 cells and the half-life was determined as 5.5 ± 1.4 min. Also, the fraction unbound in data set [5] was 0.041 ± 0.008. In addition, the “Plasma stab (human plasma stability)” value in the data set “Human plasma stability” is 98±3 % compound remaining.

As to `CCCCN1C(=O)c2ccccc2NC12C(=O)N(C)c1ccc(Br)cc12` (stereo not shown) [Compound 38, 5‐Bromo‐3′‐butyl‐1‐methyl‐1′H‐spiro[indoline‐3,2′‐quinazoline]‐2,4′(3′H)‐dione], in data set [3], the half-life was less than 2.3 min and the microsomal CLint is more than 300 µL/min/mg. In data set [4], the hepatocyte CLint came out at 248 ± 5 µL/min/1e6 cells and the half-life amounted to 2.8 ± 0.06 min. Besides, the fraction unbound in data set [5] worked out at 0.019 ± 0.004. Also, in “Human plasma stability”, the “Plasma stab (human plasma stability)” value was 105±7 % compound remaining.

In data set [1], `COCCN1C(=O)c2ccccc2NC12C(=O)N(C)c1ccc(Br)cc12` (stereo not shown) [Compound 39, 5‐Bromo‐3′‐(2‐methoxyethyl)‐1‐methyl‐1′H‐spiro[indoline‐3,2′‐quinazoline]‐2,4′(3′H)‐dione] showed an IC50 of 50.1 µM. Besides, in data set [2], the “specificity for IRAP over human APN” value was “specificity for IRAP over human APN” and the pIC50 result is recorded as “Inactive”. In data set [3], the half-life was less than 2.3 min and the intrinsic metabolic clearance (microsomal CLint) was more than 300 µL/min/mg. Also, in data set [4], the hepatocyte CLint amounted to 91 ± 8 µL/min/1e6 cells and the half-life amounted to 7.6 ± 0.6 min. This compound showed a fraction unbound in data set [5] of 0.14 ± 0.006. Also, the “Plasma stab (human plasma stability)” value in the data set “Human plasma stability” came out at 99±1 % compound remaining.

Compound `CN(C)CCN1C(=O)c2ccccc2NC12C(=O)N(C)c1ccc(Br)cc12` (stereo not shown) [Compound 40, 5‐Bromo‐3′‐(2‐(dimethylamino)ethyl)‐1‐methyl‐1′H‐spiro[indoline‐3,2′‐quinazoline]‐2,4′(3′H)‐dione] gave an IC50 in data set [1] of 39.8 µM. In data set [2], the “specificity for IRAP over human APN” value is reported as “specificity for IRAP over human APN” and the pIC50 entry was “Inactive”. Further, in data set [3], the half-life was determined as 8.6 ± 1 min and the microsomal CLint was found to be 81 ± 10 µL/min/mg. In data set [4], this compound displayed a hepatocyte CLint of 136 ± 22 µL/min/1e6 cells and a half-life of 5.2 ± 0.9 min. In data set [5], this compound showed a free fraction (fraction unbound) of 0.4 ± 0.04. Also, the “Plasma stab (human plasma stability)” value in the data set “Human plasma stability” turned out to be 95±2 % compound remaining.
